Experimental findings from ChEMBL document CHEMBL4699571, “Synthesis of Natural and Unnatural Quinolones Inhibiting the Growth and Motility of Bacteria” (2020) are described below.

Assay [1] concerns Bacillus spizizenii. In words: Inhibition of swarming motility of Bacillus subtilis subsp. spizizenii ATCC 6633 at 10 uM after 24 hrs. The assay is classed as functional, organism-based.
Assay [2] relates to Pseudomonas aeruginosa. In words: Antimicrobial activity against Pseudomonas aeruginosa ATCC 15692 assessed as reduction in microbial growth at 1.1 to 33.4 ug/ml after 24 hrs by broth microdilution method. The format is functional, organism-based. The following applies: dose microg/ml 1.1-33.4, time 24.0 hrs. The essentials: (§1)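 P. aeruginosa growth-inhibition assay in broth. Each compound was tested at final concentrations of 1.1, 2.1, 4.2, 8.4, 16.7 and 33.4 μg/mL. The read-out is the extent of growth inhibition at each concentration.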

The test system of assay [3] is Pseudomonas aeruginosa. In words: Antimicrobial activity against Pseudomonas aeruginosa ATCC 15692 assessed as zone of inhibition at 2 mg/ml after 24 hrs by agar well diffusion method. The format is functional. The conditions noted are these: for zone of inhibition at 2000 µg/mL: read-out: DIZ. In short, it runs like this:
(§2)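 Preliminary agar well-diffusion screen run against a panel of eight Gram-positive and Gram-negative test microbes.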
(In general: In agar diffusion tests the substance spreads into inoculated agar from a disc or well.)

Another assay has as its system Staphylococcus aureus. In words: Antimicrobial activity against Staphylococcus aureus ATCC 12600 assessed as zone of inhibition at 2 mg/ml after 24 hrs by agar well diffusion method. The assay is classed as functional. The conditions noted are these: for zone of inhibition at 2000 µg/mL: read-out: DIZ. In short, it runs like this: as §2
In assay [4] the test system is Bacillus spizizenii. In words: Antimicrobial activity against Bacillus subtilis subsp. spizizenii ATCC 6633 assessed as zone of inhibition at 2 mg/ml after 24 hrs by agar well diffusion method. The following applies: for zone of inhibition at 2000 µg/mL: read-out: DIZ. The assay is classed as functional. The essentials:
as §2

Assay [5] has as its system Staphylococcus epidermidis. In words: Antimicrobial activity against Staphylococcus epidermidis ATCC 14990 assessed as zone of inhibition at 2 mg/ml after 24 hrs by agar well diffusion method. The assay is classed as functional. The following applies: for zone of inhibition at 2000 µg/mL: read-out: DIZ. The essentials:
as §2

Assay [6] has as its system Pseudomonas aeruginosa. In words: Antimicrobial activity against Pseudomonas aeruginosa ATCC 15692 assessed as reduction in microbial growth at 4 times of MIC concentration after 24 hrs by time kill assay. The format is functional, organism-based. In short, it runs like this: (§3)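 Time-kill study against P. aeruginosa with compound at 1/4 MIC, MIC and 4 × MIC. Viable counts were followed as log CFU over a 24 h period, with sampling from 2 h onward. Ciprofloxacin served as the positive control.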

For assay [7], the system named is Pseudomonas aeruginosa. In words: Antimicrobial activity against Pseudomonas aeruginosa ATCC 15692 assessed as reduction in microbial growth after 24 hrs by broth microdilution method. The assay is classed as functional. In short, it runs like this:
as §1

The test system of assay [8] is Pseudomonas aeruginosa. In words: Antimicrobial activity against Pseudomonas aeruginosa ATCC 15692 assessed as reduction in microbial growth at 2.1 to 33.4 ug/ml after 24 hrs by broth microdilution method relative to control. The format is functional. The following applies: dose microg/ml 2.1-33.4. In short, it runs like this: as §1
(In general: Broth dilution looks for growth in wells or tubes with falling amounts of substance.)

For assay [9], the system named is Pseudomonas aeruginosa. In words: Antimicrobial activity against Pseudomonas aeruginosa ATCC 15692 assessed as reduction in microbial growth at MIC concentration after 10 hrs by time kill assay. The format is functional, organism-based. The essentials:
as §3

The subject of assay [10] is Pseudomonas aeruginosa. In words: Antimicrobial activity against Pseudomonas aeruginosa ATCC 15692 assessed as reduction in microbial growth at 0.25 times of MIC concentration after 2 to 24 hrs by time kill assay. The assay is classed as functional, organism-based. The following applies: time 2.0 hrs. In short, it runs like this: as §3

SMILES strings stand for the structures. The source made the active and inactive calls. The calls are words filed in the database; no cut-off is given here.

As to `COC(OC)c1c(C)c2ccccc2[nH]c1=O`, the “swarming motility inhibition (active/not active)” value with Bacillus spizizenii [1] was “inactive”.
For the compound `Cn1c(Cc2ccccc2)cc(=O)c2ccccc21`, the “swarming motility inhibition (active/not active)” value in the assay on Bacillus spizizenii [1] is “inactive”. In addition, in the assay on Pseudomonas aeruginosa [2], the result was inactive.
For `CO/C=C/c1cc(=O)c2ccccc2[nH]1`, the “swarming motility inhibition (active/not active)” value in the assay with Bacillus spizizenii [1] is “inactive”.
For the compound `CCOC(OCC)c1c(C)c2ccccc2[nH]c1=O`, the “swarming motility inhibition (active/not active)” value in the assay on Bacillus spizizenii [1] is “inactive”.
Same read-out and setting: then `CCCC/C=C/Cc1cc(=O)c2ccccc2n1C`, with “Active”; and `CCO/C=C/c1cc(=O)c2ccccc2[nH]1`, with “inactive”.
With `CCSCc1c(C)c2ccccc2[nH]c1=O`, in the assay with Bacillus spizizenii [1], the “swarming motility inhibition (active/not active)” value was “Active”.
Take `O=C(O)c1cn(C2CC2)c2cc(N3CCNCC3)c(F)cc2c1=O` [CIPROFLOXACIN]: the zone of inhibition at 2000 µg/mL in the assay with Pseudomonas aeruginosa [3] was found to be 35 mm.
Take `COCc1c(C)c2ccccc2[nH]c1=O`: the “swarming motility inhibition (active/not active)” value in the assay with Bacillus spizizenii [1] was “Active”.
For the compound `CCS/C=C/c1cc(=O)c2ccccc2[nH]1`, the “swarming motility inhibition (active/not active)” value in the assay with Bacillus spizizenii [1] is “inactive”. Also, the “diameter of the inhibition zone (DIZ)” value (in the assay on Pseudomonas aeruginosa [3]; in the assay on Bacillus spizizenii [4]; in assay [5]) was “inactive” in each case. In the assay with Staphylococcus aureus, the zone of inhibition at 2000 µg/mL was 13 mm. Further, the outcome in the assay with Pseudomonas aeruginosa [2] was inactive.
In the case of `CC1(C)S[C@@H]2[C@H](NC(=O)[C@H](N)c3ccccc3)C(=O)N2[C@H]1C(=O)O` [AMPICILLIN], the zone of inhibition at 2000 µg/mL stood at 39 mm in the assay on Staphylococcus aureus and 29 mm in assay [5].
On to `Cc1c(CN(C)C)c(=O)[nH]c2ccccc12`, for which the “swarming motility inhibition (active/not active)” value in the assay on Bacillus spizizenii [1] is “Active”.
In the case of `CS/C=C/c1cc(=O)c2ccccc2[nH]1`, the “swarming motility inhibition (active/not active)” value with Bacillus spizizenii [1] is “inactive”. The “diameter of the inhibition zone (DIZ)” value (in the assay on Pseudomonas aeruginosa [3]; in the assay with Staphylococcus aureus; in assay [5]) was “inactive” each time. The outcome in the assay on Pseudomonas aeruginosa [2] was inactive. Moreover, the zone of inhibition at 2000 µg/mL in the assay with Bacillus spizizenii [4] came out at 23 mm.
For the compound `CSC(SC)c1c(C)c2ccccc2[nH]c1=O`, the “swarming motility inhibition (active/not active)” value in the assay on Bacillus spizizenii [1] is “inactive”. In the assay on Pseudomonas aeruginosa [2], the outcome was inactive.
As for `CSCc1c(C)c2ccccc2[nH]c1=O`, the “swarming motility inhibition (active/not active)” value in the assay on Bacillus spizizenii [1] is “Active”.
Regarding `CSc1ccc(Cc2cc(=O)c3ccccc3n2C)cc1`, the “swarming motility inhibition (active/not active)” value in the assay on Bacillus spizizenii [1] is “Active”. Moreover, the zone of inhibition at 2000 µg/mL with Pseudomonas aeruginosa [3] worked out at 36 mm. Further, the “diameter of the inhibition zone (DIZ)” value (with Staphylococcus aureus; in the assay on Bacillus spizizenii [4]; in assay [5]) was “inactive” each time. In addition, the outcome in the assay on Pseudomonas aeruginosa [2] was inactive.
Turning to `CS/C=C\c1cc(=O)c2ccccc2[nH]1`, the “swarming motility inhibition (active/not active)” value with Bacillus spizizenii [1] is “inactive”.
Regarding `CN[C@H](CC(C)C)C(=O)N[C@H]1C(=O)N[C@@H](CC(N)=O)C(=O)N[C@H]2C(=O)N[C@H]3C(=O)N[C@H](C(=O)N[C@H](C(=O)O)c4cc(O)cc(O)c4-c4cc3ccc4O)[C@H](O)c3ccc(c(Cl)c3)Oc3cc2cc(c3O[C@@H]2O[C@H](CO)[C@@H](O)[C@H](O)[C@H]2O[C@H]2C[C@](C)(N)[C@H](O)[C@H](C)O2)Oc2ccc(cc2Cl)[C@H]1O` [VANCOMYCIN], in the assay on Bacillus spizizenii [4], the zone of inhibition at 2000 µg/mL was determined as 19 mm.
As for `CCCC/C=C/Cc1cc(=O)c2ccccc2[nH]1`, in the assay on Bacillus spizizenii [1], the “swarming motility inhibition (active/not active)” value is “Active”. For the same compound, the result with Pseudomonas aeruginosa [6], in the assay with Pseudomonas aeruginosa [9], with Pseudomonas aeruginosa [10] and with Pseudomonas aeruginosa [2] was Active. In addition, the MIC (commonly the least concentration at which growth counts as inhibited) in the assay with Pseudomonas aeruginosa [7] was 33 µg/mL. Also, in the assay on Pseudomonas aeruginosa [8], the “inhibition (INH)” value turned out to be 37%. The zone of inhibition at 2000 µg/mL in the assay on Pseudomonas aeruginosa [3] came to 35 mm; in the assay on Staphylococcus aureus it was 9 mm; in the assay with Bacillus spizizenii [4], 9 mm; in [5], 24 mm.
Take `CCSC(SCC)c1c(C)c2ccccc2[nH]c1=O`: in the assay with Bacillus spizizenii [1], the “swarming motility inhibition (active/not active)” value was “inactive”. In addition, the outcome in the assay with Pseudomonas aeruginosa [2] was inactive.
In the case of `O=c1cc(Cc2ccccc2)[nH]c2ccccc12`, in the assay on Bacillus spizizenii [1], the “swarming motility inhibition (active/not active)” value was “Active”. In the assay on Pseudomonas aeruginosa [2], the outcome was inactive.
On to `CSc1ccc(Cc2cc(=O)c3ccccc3[nH]2)cc1`, for which the “swarming motility inhibition (active/not active)” value in the assay with Bacillus spizizenii [1] was “Active”. For the same compound, in the assay with Pseudomonas aeruginosa [3], the zone of inhibition at 2000 µg/mL came to 29 mm. In addition, the “diameter of the inhibition zone (DIZ)” value (in the assay on Staphylococcus aureus; with Bacillus spizizenii [4]; in assay [5]) was “inactive” throughout. In addition, the outcome with Pseudomonas aeruginosa [2] was inactive.
